Test results taken from ChEMBL document CHEMBL1142536, “Synthesis of triazole-linked beta-C-glycosyl dimers as inhibitors of PTP1B” (Bioorg Med Chem, 2008).

Columns and labels:
[1] = biological target: T1, Tyrosine-protein phosphatase non-receptor type 1 (Homo sapiens) (UniProt P18031); assay: Inhibition of human recombinant PTP1B catalytic domain at 20 ug/mL
T1 sequence (whole entry): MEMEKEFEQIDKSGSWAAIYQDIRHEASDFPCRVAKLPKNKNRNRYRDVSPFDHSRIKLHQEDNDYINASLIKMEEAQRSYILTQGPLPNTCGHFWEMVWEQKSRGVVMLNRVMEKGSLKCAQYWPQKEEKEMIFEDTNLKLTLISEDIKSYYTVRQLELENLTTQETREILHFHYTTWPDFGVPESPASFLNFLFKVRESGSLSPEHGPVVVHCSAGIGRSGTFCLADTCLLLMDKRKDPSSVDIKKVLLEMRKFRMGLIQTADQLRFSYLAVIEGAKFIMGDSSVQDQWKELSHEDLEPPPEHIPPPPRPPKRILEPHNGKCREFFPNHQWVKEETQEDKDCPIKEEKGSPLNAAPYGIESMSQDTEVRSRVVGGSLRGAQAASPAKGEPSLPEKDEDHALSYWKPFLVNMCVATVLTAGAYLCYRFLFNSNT
How it was run: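 Human PTP1B catalytic domain (recombinant) hydrolysing 2 mM pNPP in 50 mM MOPS pH 6.5 at 30 °C. pNP formation followed at 405 nm for 2 min. Initial rate taken from the early linear region. Compounds tested at 20 µg/mL. Result given as percent inhibition.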

[2] = biological target: T2, Tyrosine-protein phosphatase non-receptor type 1 (Homo sapiens, UniProt P18031); assay: Inhibition of human recombinant PTP1B catalytic domain
T2 sequence (P18031 whole entry): T1 sequence (whole entry)
How it was run: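 Recombinant human PTP1B catalytic domain, 30 nM, with 2 mM pNPP substrate in 50 mM MOPS pH 6.5 at 30 °C. pNP release read continuously at 405 nm for 2 min. Initial rate comes from the early linear part of the curve. Inhibitors diluted around the estimated IC50. IC50 from nonlinear fit of % inhibition vs [I] with a Hill coefficient term.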

Structure (SMILES): CC(=O)O[C@H]1[C@@H](OC(C)=O)[C@@H](Cn2cc(COC(=O)c3cccc(C(=O)OCc4cn(C[C@H]5O[C@@H](C6=CC(=O)c7ccccc7C6=O)[C@H](OC(C)=O)[C@@H](OC(C)=O)[C@H]5OC(C)=O)nn4)c3)nn2)O[C@@H](C2=CC(=O)c3ccccc3C2=O)[C@@H]1OC(C)=O
- inhibition [1]: 0.8%

Structure (SMILES): COc1cc([C@@H]2O[C@H](CN3C=C(COC(=O)c4cccc(C(=O)OCC5=CN(C[C@H]6O[C@@H](c7cc(OC)c8ccccc8c7OC)[C@H](OC(C)=O)[C@@H](OC(C)=O)[C@H]6OC(C)=O)NN5)c4)NN3)[C@H](OC(C)=O)[C@H](OC(C)=O)[C@H]2OC(C)=O)c(OC)c2ccccc12
- inhibition [1]: 7.5%

Structure (SMILES): CC(=O)O[C@@H]1[C@@H](OC(C)=O)[C@H](C2=CC(=O)c3ccccc3C2=O)O[C@H](Cn2cc(COC(=O)c3cccc(C(=O)OCc4cn(C[C@H]5O[C@@H](C6=CC(=O)c7ccccc7C6=O)[C@H](OC(C)=O)[C@@H](OC(C)=O)[C@@H]5OC(C)=O)nn4)c3)nn2)[C@H]1OC(C)=O
- inhibition [1]: 8.5%

Structure (SMILES): COc1cc([C@@H]2O[C@H](CN3C=C(COC(=O)c4cccc(C(=O)OCC5=CN(C[C@H]6O[C@@H](c7cc(OC)c8ccccc8c7OC)[C@H](OC(C)=O)[C@@H](OC(C)=O)[C@@H]6OC(C)=O)NN5)c4)NN3)[C@@H](OC(C)=O)[C@H](OC(C)=O)[C@H]2OC(C)=O)c(OC)c2ccccc12
- inhibition [1]: 12.5%

Structure (SMILES): O=C1C=CC(=O)C([C@@H]2O[C@H](Cn3cc(COC(=O)c4cccc(C(=O)OCc5cn(C[C@H]6O[C@@H](C7=CC(=O)C=CC7=O)[C@H](OC(=O)c7ccccc7)[C@@H](OC(=O)c7ccccc7)[C@@H]6OC(=O)c6ccccc6)nn5)c4)nn3)[C@@H](OC(=O)c3ccccc3)[C@H](OC(=O)c3ccccc3)[C@H]2OC(=O)c2ccccc2)=C1
- IC50 [2]: 0.62 µM
- inhibition [1]: 95.8%

Structure (SMILES): COc1ccc(OC)c([C@@H]2O[C@H](Cn3cc(COC(=O)c4cccc(C(=O)OCc5cn(C[C@H]6O[C@@H](c7cc(OC)ccc7OC)[C@H](OC(=O)c7ccccc7)[C@@H](OC(=O)c7ccccc7)[C@@H]6OC(=O)c6ccccc6)nn5)c4)nn3)[C@@H](OC(=O)c3ccccc3)[C@H](OC(=O)c3ccccc3)[C@H]2OC(=O)c2ccccc2)c1
- IC50 [2]: 0.87 µM
- inhibition [1]: 97.8%

Structure (SMILES): O=C1C=CC(=O)C([C@@H]2O[C@H](Cn3cc(COC(=O)c4cccc(C(=O)OCc5cn(C[C@H]6O[C@@H](C7=CC(=O)C=CC7=O)[C@H](OC(=O)c7ccccc7)[C@@H](OC(=O)c7ccccc7)[C@H]6OC(=O)c6ccccc6)nn5)c4)nn3)[C@H](OC(=O)c3ccccc3)[C@H](OC(=O)c3ccccc3)[C@H]2OC(=O)c2ccccc2)=C1
- IC50 [2]: 0.72 µM
- inhibition [1]: 95.5%

Structure (SMILES): CC(=O)OC[C@H]1O[C@@H](C2=CC(=O)C=CC2=O)[C@H](OC(C)=O)[C@@H](OC(C)=O)[C@@H]1OC(C)=O
- IC50 [2]: 4.85 µM

Structure (SMILES): COc1ccc(OC)c([C@@H]2O[C@H](Cn3cc(COC(=O)c4cccc(C(=O)OCc5cn(C[C@H]6O[C@@H](c7cc(OC)ccc7OC)[C@H](OC(=O)c7ccccc7)[C@@H](OC(=O)c7ccccc7)[C@H]6OC(=O)c6ccccc6)nn5)c4)nn3)[C@H](OC(=O)c3ccccc3)[C@H](OC(=O)c3ccccc3)[C@H]2OC(=O)c2ccccc2)c1
- IC50 [2]: 0.88 µM
- inhibition [1]: 98.5%
